MrgX1 agonist: agonists of human MrgX1 receptor | MrgX1-HEK293 cells, Fluo-4 calcium fluorescence, agonist mode; active compounds read high | B-score at 10 µM | Q96LB2 | 0.44% of 310,000 active;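 active = calcium response B-score plate-corrected fluorescence ratio at least 3 library SD, with starting fluorescence B-score inside 5 SD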
Target sequence (Q96LB2 whole entry, looked up): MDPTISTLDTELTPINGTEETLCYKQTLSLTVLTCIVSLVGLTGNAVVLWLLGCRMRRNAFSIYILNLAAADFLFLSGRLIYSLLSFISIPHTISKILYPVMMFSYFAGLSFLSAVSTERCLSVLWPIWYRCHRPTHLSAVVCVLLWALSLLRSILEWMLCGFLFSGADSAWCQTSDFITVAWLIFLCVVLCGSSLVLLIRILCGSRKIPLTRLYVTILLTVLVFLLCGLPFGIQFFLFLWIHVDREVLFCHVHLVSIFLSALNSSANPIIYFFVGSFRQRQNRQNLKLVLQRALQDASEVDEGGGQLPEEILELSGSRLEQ
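Test system: HEK293 cells stably expressing human MrgX1 receptor; amount: 15,000 cells per well; doses: compound delivered in addition one of three; times: overnight plating before 1 h dye loading; detection: Fluo-4 NW calcium-flux fluorescence, kinetic read; read-out basis: B-scored fluorescence response ratio; controls: positive and negative controls per plate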
RGS4 pot: RGS4 potentiation or activation | HEK293 M3R/inducible RGS4, carbachol calcium flux Fluo4; active compounds read low | B-score at 10 µM | 0.92% of 310,000 active | AID 463111;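 active = B-score of the integrated calcium signal more than 4 SD below the library mean, with starting fluorescence not abnormally high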;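 note: negative B-score means reduced calcium response which marks RGS4 activation or potentiation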
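Reagent: ECmax carbachol challenge; Test system: M3R-expressing HEK293 line, RGS4 induced by doxycycline; Schedule: overnight RGS4 induction, 30 min dye load 37 °C, 20 min compound RT; Detection: calcium dye Fluo4 fluorescence; Read-out: Agonist-evoked peak-minus-minimum fluorescence over baseline, integrated ratio, B score.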
MrgX1 antag: human MrgX1 receptor antagonism, primary screen. Q96LB2. AID 588676. MRGX1-HEK293 calcium flux, Fluo-4, BAM8-22 antagonism; active compounds read low. B-score at 10 µM. 1.3% of 310,000 active;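 active = calcium-response B-score plate-corrected more than 3 library SD below zero, starting fluorescence within 5 deviations, no agonist response on first addition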;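 note: peak minus trough fluorescence over baseline after final BAM8-22 challenge near maximal dose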
RGS4 inh: inhibitors of human RGS4; P49798; HEK293 M3R/RGS4 inducible, Fluo-4 calcium flux; active compounds read high; triggered by carbachol at its EC20; B-score at 10 µM; 0.45% of 310,000 active;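 active = B-score, a plate-corrected calcium signal, over three deviations above library mean, with baseline fluorescence within five deviations of library mean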;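 note: RGS4 expression induced by doxycycline in cells with stable M3 receptor; B-score is computed from the integrated fluorescence ratio over baseline after carbachol; higher B-score means a larger calcium signal and so more RGS4 inhibition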
Target sequence (P49798 whole entry, looked up): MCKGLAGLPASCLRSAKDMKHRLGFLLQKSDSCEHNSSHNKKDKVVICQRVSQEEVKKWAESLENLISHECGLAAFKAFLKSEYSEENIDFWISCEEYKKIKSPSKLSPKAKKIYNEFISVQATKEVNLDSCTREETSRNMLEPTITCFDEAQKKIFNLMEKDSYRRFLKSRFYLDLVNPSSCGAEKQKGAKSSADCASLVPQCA
MrgX1 allo act: allosterically activates human MrgX1 receptor signaling | Q96LB2 | MrgX1-HEK293, Fluo-4 calcium flux, FDSS; active compounds read high | B-score at 10 µM | 0.63% of 310,000 active;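 active = plate-corrected calcium response at least 3 library SD above typical, normal starting fluorescence, not activating the receptor alone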;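 note: compound read alongside a low EC10 to EC30 dose of BAM8-22 agonist; peak minus trough fluorescence over baseline measured at the second addition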
Numbers without * were called inactive. Most compounds without a hit are left out; they make up all but 3.5% or so of the library.

C[C@H]1O[C@@H](O[C@H]2[C@@H](O)C[C@H](O[C@H]3[C@@H](O)C[C@H](O[C@H]4CC[C@@]5(C)[C@H](CC[C@@H]6[C@@H]5C[C@@H](O)[C@]5(C)[C@@H](C7=CC(=O)OC7)CC[C@]65O)C4)O[C@@H]3C)O[C@@H]2C)C[C@H](O)[C@@H]1O was read as MrgX1 agonist inactive, RGS4 pot inactive, MrgX1 antag inactive, RGS4 inh inactive and MrgX1 allo act inactive.
`O=CN1CCN(C(=O)c2cccc([N+](=O)[O-])c2)CC1` gave MrgX1 agonist inactive, RGS4 pot inactive, MrgX1 antag inactive, RGS4 inh inactive and MrgX1 allo act inactive.
CC(C(=O)c1ccc(-c2ccccc2)cc1)[n+]1ccccc1 (configuration not stated) was read as MrgX1 agonist inactive, RGS4 pot inactive, MrgX1 antag inactive, RGS4 inh inactive and MrgX1 allo act inactive.
Screening CCOC(=O)CSc1nc2sc3c(c2c(=O)n1-c1ccc(OCC)cc1)CCN(C)C3 returned MrgX1 agonist inactive, RGS4 pot inactive, MrgX1 antag inactive, RGS4 inh inactive and MrgX1 allo act inactive.
Screening CCOC(=O)c1c(C)n(C)c2ccc(OCC(O)Cn3nc(C)cc3C)cc12 (configuration not stated) returned MrgX1 agonist inactive, RGS4 pot inactive, MrgX1 antag inactive, RGS4 inh inactive and MrgX1 allo act inactive.
For COc1cccc(Oc2cn[nH]c2-c2ccc(OCC(=O)NN)cc2O)c1 the results were MrgX1 agonist inactive, RGS4 pot inactive, MrgX1 antag inactive, RGS4 inh inactive and MrgX1 allo act inactive.
Screening Clc1ccc2c(c1)CCc1cccnc1C2=C1CCNCC1 returned MrgX1 agonist inactive, RGS4 pot -7.15*, MrgX1 antag inactive, RGS4 inh inactive and MrgX1 allo act inactive.
For CC(Cl)C(=O)c1c(N)n(C)c(=O)n(C)c1=O (configuration not stated) the results were MrgX1 agonist inactive, RGS4 pot inactive, MrgX1 antag inactive, RGS4 inh inactive and MrgX1 allo act inactive.
For O=[N+]([O-])c1ccc(NC(=S)NCc2ccc(F)cc2)cc1 the results were MrgX1 agonist 27.1*, RGS4 pot inactive, MrgX1 antag inactive, RGS4 inh inactive and MrgX1 allo act inactive.
CS(=O)(=O)c1cccc(-c2nnc(NC(=O)C3=COCCO3)o2)c1 was read as MrgX1 agonist inactive, RGS4 pot inactive, MrgX1 antag -4.93*, RGS4 inh inactive and MrgX1 allo act inactive.
For Cn1c(=O)c(=O)n(C)c2cc(N3CCOCC3)c(NS(=O)(=O)c3ccc([N+](=O)[O-])cc3)cc21 the results were MrgX1 agonist inactive, RGS4 pot inactive, MrgX1 antag inactive, RGS4 inh inactive and MrgX1 allo act 13.8*.
Screening CCOC(=O)CC1C(=O)NCCN1c1nc2ccc(C)cn2c(=O)c1/C=C1\SC(=S)N(CC(C)C)C1=O (configuration not stated) returned MrgX1 agonist 103*, RGS4 pot inactive, MrgX1 antag inactive, RGS4 inh inactive and MrgX1 allo act inactive.
`CC(C)CCN(C(=S)Nc1cccc(F)c1)C(C)c1cccs1` (configuration not stated) gave MrgX1 agonist inactive, RGS4 pot inactive, MrgX1 antag inactive, RGS4 inh inactive and MrgX1 allo act 10.5*.
O=C1CSC(c2ccccc2)N1c1ccc([N+](=O)[O-])cc1 (configuration not stated) was read as MrgX1 agonist inactive, RGS4 pot -6.97*, MrgX1 antag inactive, RGS4 inh inactive and MrgX1 allo act inactive.
For O=C(CS(=O)(=O)c1c[nH]c2ccccc12)Nc1ccc(F)cc1 the results were MrgX1 agonist inactive, RGS4 pot inactive, MrgX1 antag inactive, RGS4 inh inactive and MrgX1 allo act inactive.
`COCCCNS(=O)(=O)c1ccc2[nH]c3c(c2c1)CCCCC3` gave MrgX1 agonist inactive, RGS4 pot inactive, MrgX1 antag inactive, RGS4 inh inactive and MrgX1 allo act inactive.
Screening CCN(CC)CCNC(=O)c1ccc(NC(=O)c2ccccc2-c2ccc(C(F)(F)F)cc2)cc1 returned MrgX1 agonist inactive, RGS4 pot -9.49*, MrgX1 antag inactive, RGS4 inh inactive and MrgX1 allo act inactive.
O=C(NCCN1CCOCC1)c1ccc(/C=C2\Sc3ccccc3N(Cc3ccccc3F)C2=O)cc1 was read as MrgX1 agonist inactive, RGS4 pot inactive, MrgX1 antag inactive, RGS4 inh inactive and MrgX1 allo act inactive.
COC(=O)N(NC(=O)C(O)(CCC(C)C)CCC(C)C)c1ccccc1 was read as MrgX1 agonist inactive, RGS4 pot inactive, MrgX1 antag inactive, RGS4 inh inactive and MrgX1 allo act inactive.
Screening COc1cc(/C=N/Nc2nc(-c3ccc(S(=O)(=O)N(C)C)cc3)cs2)ccc1O returned MrgX1 agonist inactive, RGS4 pot -7.36*, MrgX1 antag inactive, RGS4 inh inactive and MrgX1 allo act inactive.
`COC(=O)C1=C(C)N(C)C(C)=C(C(=O)OC)C1c1ccc(C(=O)OC)cc1` gave MrgX1 agonist inactive, RGS4 pot inactive, MrgX1 antag inactive, RGS4 inh inactive and MrgX1 allo act inactive.
For COc1cccc(/C=N/Nc2nc(N3CCCC3)nc(N3CCCC3)n2)c1O the results were MrgX1 agonist inactive, RGS4 pot -7.68*, MrgX1 antag inactive, RGS4 inh inactive and MrgX1 allo act inactive.
C#CCOCCOCCOCCNc1nc(N2CCN(C(=O)CCCCCCCCCCNC(=O)Cn3cc(CCCCCN)nn3)CC2)nc(N2CCN(C(=O)CCCCCCCCCCNC(=O)[C@H]([C@@H](C)CC)n3cc(CCCCCN)nn3)CC2)n1 was read as MrgX1 agonist 50.7*, MrgX1 antag inactive and MrgX1 allo act inactive.
C/C(Cl)=C\Cn1c(NCCc2ccccc2)nc2c1c(=O)n(C)c(=O)n2C was read as MrgX1 agonist inactive, RGS4 pot inactive, MrgX1 antag inactive, RGS4 inh inactive and MrgX1 allo act inactive.
`O=C(Nc1ccccc1-c1ccccc1)NC1CC2CCCC(C1)N2Cc1ccc(F)cc1` (configuration not stated) gave MrgX1 agonist inactive, RGS4 pot -9.96*, MrgX1 antag inactive, RGS4 inh inactive and MrgX1 allo act inactive.
For CS(=O)(=O)N(Cc1ccco1)CC(O)Cn1cc(C=O)c2ccccc21 (configuration not stated) the results were MrgX1 agonist inactive, RGS4 pot inactive, MrgX1 antag -5.72*, RGS4 inh inactive and MrgX1 allo act inactive.
Screening NC(N)=N/N=C/c1ccc2cccc(OCc3ccccc3)c2n1 returned MrgX1 agonist inactive, RGS4 pot inactive, MrgX1 antag -5.3*, RGS4 inh inactive and MrgX1 allo act inactive.
Screening Cc1ccc(S(=O)(=O)Nn2c(O)c(C=C3N=c4ccccc4=N3)sc2=S)cc1 returned MrgX1 agonist inactive, RGS4 pot inactive, MrgX1 antag -5.28*, RGS4 inh inactive and MrgX1 allo act inactive.

Screening results from PubChem.
